Experimental findings from ChEMBL document CHEMBL3352507, “Preparation and antimalarial activity of a novel class of carbohydrate-derived, fused thiochromans” (Eur J Med Chem, 2014) are described below.

Structures are written as SMILES.

Series [1] is described as follows: Cytotoxicity against human WI38 cells after 48 hrs by SRB assay. It counts as cell-based. The settings on record: WI-38, 48 h. In a few lines: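 WI-38 human fetal lung fibroblasts (passages 21–50) in EMEM with 10% FBS, 2 mM L-glutamine and gentamicin, at 37 °C and 5% CO2. Seeded at 10 000 cells/well, grown 24 h, then given compound in DMSO diluted in medium to 5 concentrations for 48 h. Cells were fixed with cold 50% TCA and stained with SRB, and dye was read at 540 nm. IC50 by non-linear regression against untreated controls.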
A general note: Sulforhodamine B stains cellular protein and so reports cell mass.

Series [2] can be described thus: Cytotoxicity against human WI38 cells assessed as cell viability at 100 uM after 48 hrs by SRB assay. The settings on record: read-out: Activity. Type of series: cell-based, WI-38. In a few lines: (§1)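 WI-38 fibroblasts (passages 21–50) were seeded at 10 000 cells/well for 24 h, then exposed for 48 h to compound dissolved in DMSO and diluted in medium. Viable cells were fixed with cold 50% trichloroacetic acid and stained with sulforhodamine B. Bound dye was extracted with 10 mM Tris base and read at 540 nm. Viability relative to drug-free cells.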

Series [3] in a line: Cytotoxicity against human WI38 cells assessed as cell viability at 0.1 uM after 48 hrs by SRB assay. It counts as cell-based, WI-38. The settings on record: read-out: Activity. The gist of the method: as §1
The subject of series [4] is Plasmodium falciparum. As to the kind of experiment: Antimalarial activity against Plasmodium falciparum 3D7 after 48 hrs by parasite lactate dehydrogenase assay. Type of series: functional, organism-based. The settings on record: 3D7, 48 h. In a few lines: (§2)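 Parasite survival read by parasite lactate dehydrogenase (pLDH) assay. Single-concentration prescreen at […]; compounds with 0–15% survival were taken to dose–response. Ten three-fold serial dilutions in triplicate, incubated 48 h in a gassed airtight box, developed with NBT/PES. IC50 from sigmoidal curve of % survival relative to control against log concentration.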

A short description of series [5]: Cytotoxicity against human WI38 cells assessed as cell viability at 10 uM after 48 hrs by SRB assay. It counts as cell-based, WI-38. The settings on record: read-out: Activity. In a few lines:
as §1

Series [6] is described as follows: Cytotoxicity against human WI38 cells assessed as cell viability at 0.01 uM after 48 hrs by SRB assay. It counts as cell-based, WI-38. To be noted: read-out: Activity. In a few lines:
as §1

Series [7] in a line: Cytotoxicity against human WI38 cells assessed as cell viability at 1 uM after 48 hrs by SRB assay. Type of series: cell-based, WI-38. The settings on record: read-out: Activity. The gist of the method:
as §1

The test system of series [8] is Plasmodium falciparum. As to the kind of experiment: Antimalarial activity against Plasmodium falciparum FCR3 after 48 hrs by parasite lactate dehydrogenase assay. It counts as functional, organism-based. To be noted: FCR3, 48 h. The gist of the method: as §2

In general, IC50 refers to the concentration that inhibits the measured activity by half. `c1ccc(COC[C@H]2O[C@@H]3c4ccccc4SC[C@@H]3[C@@H](OCc3ccccc3)[C@@H]2OCc2ccccc2)cc1`: the values for the IC50 (in series [1]; in the series with Plasmodium falciparum [4]; in the series with Plasmodium falciparum [8]) were above 100 µM, 3.46 µM and 2.05 µM, respectively. The viability at 48 h, 100 µM in series [2] was determined as 58.1%. Further, the viability at 48 h, 0.1 µM in series [3] was 98.6%. Further, the viability at 48 h, 10 µM in series [5] was 85%. For the same molecule, the viability at 48 h, 0.01 µM in series [6] stood at 100%. In addition, in series [7], the viability at 48 h, 1 µM came to 97.6%.
`Cc1ccc2c(c1)[C@H]1O[C@H](COCc3ccccc3)[C@@H](OCc3ccccc3)[C@H](OCc3ccccc3)[C@H]1CS2`: the values for the IC50 (in series [1]; with Plasmodium falciparum [4]; with Plasmodium falciparum [8]) were above 100 µM, above 100 µM and 3.37 µM, respectively. Also, the viability at 48 h, 100 µM in series [2] turned out to be 72.8%. In addition, the viability at 48 h, 0.1 µM in series [3] was 96.3%. Besides, the viability at 48 h, 10 µM in series [5] is 90%. Moreover, the viability at 48 h, 0.01 µM in series [6] came out at 97%. In series [7], the viability at 48 h, 1 µM was found to be 97%.
Consider `COc1ccc2c(c1)[C@H]1O[C@H](COCc3ccccc3)[C@@H](OCc3ccccc3)[C@H](OCc3ccccc3)[C@H]1CS2`, for which the IC50 in series [1] is above 100 µM; in the series with Plasmodium falciparum [4], above 100 µM; in the series on Plasmodium falciparum [8], 1.73 µM. In addition, the viability at 48 h, 100 µM in series [2] was determined as 61%. Further, the viability at 48 h, 0.1 µM in series [3] was determined as 95.8%. Also, in series [5], the viability at 48 h, 10 µM worked out at 90.8%. For the same molecule, the viability at 48 h, 0.01 µM in series [6] turned out to be 97%. The viability at 48 h, 1 µM in series [7] worked out at 93.8%.
Regarding `Cc1cccc2c1SC[C@@H]1[C@@H](OCc3ccccc3)[C@H](OCc3ccccc3)[C@@H](COCc3ccccc3)O[C@H]21`, the IC50 in series [1] was above 100 µM; with Plasmodium falciparum [4] it was above 100 µM; in the series on Plasmodium falciparum [8] it was 2.26 µM. Moreover, the viability at 48 h, 100 µM in series [2] was found to be 68.8%. In addition, in series [3], the viability at 48 h, 0.1 µM was determined as 99.5%. Further, the viability at 48 h, 10 µM in series [5] came out at 85.4%. Moreover, the viability at 48 h, 0.01 µM in series [6] came out at 103%. For the same molecule, the viability at 48 h, 1 µM in series [7] was 97.5%.
On to `Cc1ccc2c(c1)[C@H]1O[C@H](COCc3ccccc3)[C@@H](OCc3ccccc3)[C@H](OCc3ccccc3)[C@H]1C[S@+]2[O-]`, for which the IC50 is above 100 µM in series [1], above 100 µM in the series on Plasmodium falciparum [4] and 4.11 µM in the series on Plasmodium falciparum [8]. Moreover, the viability at 48 h, 100 µM in series [2] came to 69.7%. In series [3], the viability at 48 h, 0.1 µM was determined as 101%. Moreover, in series [5], the viability at 48 h, 10 µM stood at 95.9%. For the same molecule, the viability at 48 h, 0.01 µM in series [6] was 103%. Also, in series [7], the viability at 48 h, 1 µM worked out at 99.1%.
As for `COc1ccc2c(c1)[C@H]1O[C@H](COCc3ccccc3)[C@@H](OCc3ccccc3)[C@H](OCc3ccccc3)[C@H]1C[S@+]2[O-]`, the results for the 50% inhibitory concentration (IC50) (in series [1]; in the series with Plasmodium falciparum [4]; with Plasmodium falciparum [8]) were above 100 µM, 2.75 µM and 2.62 µM, respectively. In addition, the viability at 48 h, 100 µM in series [2] was 79.9%. For the same molecule, in series [3], the viability at 48 h, 0.1 µM came to 100%. In series [5], the viability at 48 h, 10 µM turned out to be 95.8%. Also, in series [6], the viability at 48 h, 0.01 µM was 99.8%. Moreover, in series [7], the viability at 48 h, 1 µM amounted to 97.4%.
As for `CC(C)(C)c1ccc2c(c1)[C@H]1O[C@H](COCc3ccccc3)[C@@H](OCc3ccccc3)[C@H](OCc3ccccc3)[C@H]1C[S@+]2[O-]`, the values for the IC50 (in series [1]; in the series with Plasmodium falciparum [4]; in the series on Plasmodium falciparum [8]) were above 100 µM, 0.3 µM and 0.33 µM, respectively. In addition, the viability at 48 h, 100 µM in series [2] is 55.9%. Also, in series [3], the viability at 48 h, 0.1 µM was found to be 102%. Besides, the viability at 48 h, 10 µM in series [5] was found to be 92.8%. Besides, the viability at 48 h, 0.01 µM in series [6] came to 102%. The viability at 48 h, 1 µM in series [7] is 100%.
